≈ marks a conversion by molar mass, not a printed value.
Legend:
[1] = tested on: Human immunodeficiency virus 1; experiment: Antiviral activity against HIV1 3B in human MT4 cells assessed as protection against virus-induced cytopathogenicity by MTT assay; type: functional, organism-based; design: Activity: concentration or dose not given beside the values; settings: for IC50: Human immunodeficiency virus 1, 3B, MT4
Outline: (§1)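 MT-4 cells at 6 × 10⁵ cells/ml infected with HIV-1 IIIB or HIV-2 ROD at 100–300 CCID50; compounds in serial five-fold dilutions, triplicate mock- and virus-infected wells. MTT viability read at 540 and 690 nm after 5 days, median OD of three wells; EC50 = 50% protection from viral cytopathic effect.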

[2] = tested on: Human immunodeficiency virus 2; experiment: Antiviral activity against HIV2 ROD in human MT4 cells assessed as protection against virus-induced cytopathogenicity by MTT assay; type: functional, organism-based; design: Activity: concentration or dose not given beside the values; settings: for IC50: Human immunodeficiency virus 2, ROD, MT4; outline: as §1
[3] = Cytotoxicity against human MT4 cells by MTT assay; type: cell-based
Outline: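 Mock-infected MT-4 cells (6 × 10⁵ cells/ml) with serial five-fold compound dilutions in triplicate; MTT reduction read at 540 and 690 nm after 5 days, median OD of three wells; CC50 = concentration reducing OD540 of mock-infected control by 50%.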

[4] = Cytotoxicity against human HeLa cells; type: cell-based
Outline: (§2)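 Uninfected cell cultures exposed to test compounds alongside antiviral assays; minimum cytotoxic concentration (MCC) = concentration causing a microscopically detectable alteration of cell morphology.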

[5] = tested on: Vesicular stomatitis virus; experiment: Antiviral activity against vesicular stomatitis virus in human HeLa cells assessed as inhibition of virus-induced cytopathogenicity; type: functional
Outline: (§3)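 Confluent cell monolayers (E6SM, HEL, HeLa or Vero, per line) inoculated with 100 CCID50 virus; 1 h adsorption, residual virus removed, then incubated with compound at 400, 200, 100 … µg/ml. Cytopathicity scored once complete in untreated virus controls; MIC = concentration inhibiting virus-induced cytopathicity.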

[6] = tested on: Coxsackievirus B4; experiment: Antiviral activity against Coxsackie virus B4 in human HeLa cells assessed as inhibition of virus-induced cytopathogenicity; type: functional; settings: Enterovirus B; outline: as §3
[7] = tested on: Respiratory syncytial virus; experiment: Antiviral activity against respiratory syncytial virus in human HeLa cells assessed as inhibition of virus-induced cytopathogenicity; type: functional; outline: as §3
[8] = Cytotoxicity against human E6SM cells; type: cell-based; settings: E6SM cells; outline: as §2
[9] = Cytotoxicity against human HEL cells assessed as alteration of cell morphology; type: cell-based; outline: as §2
[10] = tested on: Human alphaherpesvirus 1; experiment: Antiviral activity against HSV1 KOS in human E6SM cells assessed as reduction of virus-induced cytopathogenicity; type: functional; settings: Human alphaherpesvirus 1, KOS; outline: as §3
[11] = tested on: Human alphaherpesvirus 1; experiment: Antiviral activity against HSV1 KOS in human HEL cells assessed as reduction of virus-induced cytopathogenicity; type: functional; settings: Human alphaherpesvirus 1, KOS; outline: as §3
[12] = tested on: Human alphaherpesvirus 2; experiment: Antiviral activity against HSV2 G in human E6SM cells assessed as reduction of virus-induced cytopathogenicity; type: functional; settings: Human alphaherpesvirus 2, G; outline: as §3
[13] = tested on: Human alphaherpesvirus 2; experiment: Antiviral activity against HSV2 G in human HEL cells assessed as reduction of virus-induced cytopathogenicity; type: functional; settings: Human alphaherpesvirus 2, G; outline: as §3
[14] = tested on: Vesicular stomatitis virus; experiment: Antiviral activity against in Vesicular stomatitis virus in human E6SM cells assessed as reduction of virus-induced cytopathogenicity; type: functional; outline: as §3
[15] = tested on: Vesicular stomatitis virus; experiment: Antiviral activity against in Vesicular stomatitis virus in human HEL cells assessed as reduction of virus-induced cytopathogenicity; type: functional; outline: as §3
[16] = tested on: Human alphaherpesvirus 1; experiment: Antiviral activity against thymidine kinase deficient and acyclovir resistant HSV1 KOS in human E6SM cells assessed as reduction of virus-induced cytopathogenicity; type: functional; settings: Human alphaherpesvirus 1, KOS; outline: as §3
[17] = tested on: Human alphaherpesvirus 1; experiment: Antiviral activity against thymidine kinase deficient and acyclovir resistant HSV1 KOS in human HEL cells assessed as reduction of virus-induced cytopathogenicity; type: functional; settings: Human alphaherpesvirus 1, KOS; outline: as §3
[18] = tested on: Vero; experiment: Cytotoxicity against african green monkey Vero cells; type: cell-based; settings: chlorocebus sabaeus; outline: as §2
[19] = tested on: Coxsackievirus B4; experiment: Antiviral activity against Coxsackie virus B4 in african green monkey Vero cells assessed as reduction of virus-induced cytopathogenicity; type: functional; settings: Enterovirus B; outline: as §3
[20] = tested on: Punta Toro virus; experiment: Antiviral activity against Punta Toro virus in african green monkey Vero cells assessed as reduction of virus-induced cytopathogenicity; type: functional; outline: as §3
[21] = tested on: Human respirovirus 3; experiment: Antiviral activity against Parainfluenza 3 virus in african green monkey Vero cells assessed as reduction of virus-induced cytopathogenicity; type: functional; outline: as §3
[22] = tested on: Mammalian orthoreovirus 1; experiment: Antiviral activity against Reo virus 1 in african green monkey Vero cells assessed as reduction of virus-induced cytopathogenicity; type: functional; outline: as §3
[23] = tested on: Sindbis virus; experiment: Antiviral activity against Sindbis virus in african green monkey Vero cells assessed as reduction of virus-induced cytopathogenicity; type: functional; outline: as §3

Structure (SMILES)	Activity [1] [%]	IC50 [1] [µg/mL]	Activity [2] [%]	IC50 [2] [µg/mL]	CC50 [3] [µg/mL]	MCC [4] [µg/mL]	MIC [5] [µg/mL]	MIC [6] [µg/mL]	MIC [7] [µg/mL]	MCC [8] [µg/mL]	MCC [9] [µg/mL]	MIC [10] [µg/mL]	MIC [11] [µg/mL]	MIC [12] [µg/mL]	MIC [13] [µg/mL]	MIC [14] [µg/mL]	MIC [15] [µg/mL]	MIC [16] [µg/mL]	MIC [17] [µg/mL]	Activity [18]	further results
C=CCNC(=S)Nc1ccc(-c2nnc(SCc3ccc(Cl)cc3Cl)n2-c2ccccc2)cc1	1.5	> 65.3	0	> 65.3	65.3 (≈ 124 µM)	80	> 16	> 16	> 16	≥ 16	≥ 16	> 16	> 16	> 16	> 16	> 16	> 16	> 16	> 16	>= 16 ug ml-1	MIC [19]: > 16 µg/mL; MIC [20]: > 16 µg/mL; MIC [21]: > 16 µg/mL; MIC [22]: > 16 µg/mL; MIC [23]: > 16 µg/mL
CCCCCCNC(=S)Nc1ccc(-c2n[nH]c(=S)n2CC)cc1	21	> 2.58	3	> 2.58	2.58 (≈ 7.1 µM)	≥ 400	> 400	> 400	> 400	400	400	> 80	> 80	> 80	> 80	> 80	> 80	> 80	> 80	400 µg/mL	MIC [19]: > 80 µg/mL; MIC [20]: > 80 µg/mL; MIC [21]: > 80 µg/mL; MIC [22]: > 80 µg/mL; MIC [23]: > 80 µg/mL
C=CCNC(=S)Nc1ccc(-c2nnc(SCc3ccc(Cl)cc3Cl)n2C)cc1	0.5	> 116	5	> 116	116 (≈ 250 µM)	400	> 80	> 80	> 80	80	80	> 16	> 16	> 16	> 16	> 16	> 16	> 16	> 16	80 µg/mL	MIC [19]: > 16 µg/mL; MIC [20]: > 16 µg/mL; MIC [21]: > 16 µg/mL; MIC [22]: > 16 µg/mL; MIC [23]: > 16 µg/mL
CCNC(=S)Nc1ccc(-c2n[nH]c(=S)n2-c2ccccc2)cc1	5.5	> 91.3	3	> 91.3	91.3 (≈ 257 µM)	≥ 80	> 80	> 80	> 80	≥ 3.2	≥ 3.2	> 3.2	> 3.2	> 3.2	> 3.2	> 3.2	> 3.2	> 3.2	> 3.2	>= 80 ug ml-1	MIC [19]: > 80 µg/mL; MIC [20]: > 80 µg/mL; MIC [21]: > 80 µg/mL; MIC [22]: > 80 µg/mL; MIC [23]: > 80 µg/mL
CCCCCCNC(=S)Nc1ccc(-c2n[nH]c(=S)n2C)cc1	8	> 8.82	0	> 8.82	8.82 (≈ 25.2 µM)	80	> 16	> 16	> 16	400	400	48 (≈ 137 µM)	48 (≈ 137 µM)	48 (≈ 137 µM)	48 (≈ 137 µM)	> 80	> 80	48 (≈ 137 µM)	48 (≈ 137 µM)	80 µg/mL	MIC [19]: > 16 µg/mL; MIC [20]: > 16 µg/mL; MIC [21]: > 16 µg/mL; MIC [22]: > 16 µg/mL; MIC [23]: > 16 µg/mL
C=CCNC(=S)Nc1ccc(-c2n[nH]c(=S)n2CCCCCC)cc1	4	> 10.1	0	> 10.1	10.1 (≈ 26.8 µM)	80	> 16	> 16	> 16	80	80	> 16	> 16	> 16	> 16	> 16	> 16	> 16	> 16	>= 16 ug ml-1	MIC [19]: > 16 µg/mL; MIC [20]: > 16 µg/mL; MIC [21]: > 16 µg/mL; MIC [22]: > 16 µg/mL; MIC [23]: > 16 µg/mL
CNC(=S)Nc1ccc(-c2n[nH]c(=S)n2-c2ccccc2)cc1	23.5	> 94.4	0	> 94.4	94.4 (≈ 276 µM)	≥ 400	> 400	> 400	> 400	400	400	240 (≈ 703 µM)	240 (≈ 703 µM)	> 80	> 80	> 80	> 80	240 (≈ 703 µM)	240 (≈ 703 µM)	>= 80 ug ml-1	MIC [19]: > 80 µg/mL; MIC [20]: > 80 µg/mL; MIC [21]: > 80 µg/mL; MIC [22]: > 80 µg/mL; MIC [23]: > 80 µg/mL
C=CCn1c(-c2ccc(NC(=S)NC)cc2)n[nH]c1=S	9	> 80.9	0	> 80.9	80.9 (≈ 265 µM)	400	> 80	> 80	> 80	400	400	240 (≈ 786 µM)	240 (≈ 786 µM)	240 (≈ 786 µM)	240 (≈ 786 µM)	> 80	> 80	240 (≈ 786 µM)	240 (≈ 786 µM)	>= 80 ug ml-1	MIC [19]: > 80 µg/mL; MIC [20]: > 80 µg/mL; MIC [21]: > 80 µg/mL; MIC [22]: > 80 µg/mL; MIC [23]: > 80 µg/mL
C=CCNC(=S)Nc1ccc(-c2n[nH]c(=S)n2C)cc1	9.5	> 78.2	1	> 78.2	78.2 (≈ 256 µM)	400	> 80	> 80	> 80	400	400	240 (≈ 786 µM)	240 (≈ 786 µM)	240 (≈ 786 µM)	240 (≈ 786 µM)	> 80	> 80	240 (≈ 786 µM)	240 (≈ 786 µM)	400 µg/mL	MIC [19]: > 80 µg/mL; MIC [20]: > 80 µg/mL; MIC [21]: > 80 µg/mL; MIC [22]: > 80 µg/mL; MIC [23]: > 80 µg/mL
S=C(Nc1ccccc1)Nc1ccc(-c2n[nH]c(=S)n2-c2ccccc2)cc1	25	> 28.6	0	> 28.6	28.6 (≈ 70.8 µM)	80	> 80	> 80	> 80	≥ 80	≥ 80	> 80	> 80	> 80	> 80	> 80	> 80	> 80	> 80	80 µg/mL	MIC [19]: > 16 µg/mL; MIC [20]: > 16 µg/mL; MIC [21]: > 16 µg/mL; MIC [22]: > 16 µg/mL; MIC [23]: > 16 µg/mL

Reference: ChEMBL document CHEMBL1149790, “Synthesis of some novel thiourea derivatives obtained from 5-[(4-aminophenoxy)methyl]-4-alkyl/aryl-2,4-dihydro-3H-1,2,4-triazole-3-thiones and evaluation as antiviral/anti-HIV and anti-tuberculosis agents” (Eur J Med Chem, 2008)
